Test results taken from BindingDB's records for doi:10.1021/jm000452m (Abbott Laboratories, 2001).

Tests used:
E-selectin = molecular target: T1, E-selectin (Homo sapiens, UniProt P16581); experiment: In vitro potency against TNF alpha induced expression of Selectin E on human vascular endothelial cells using CAM ELISA assay
T1 sequence (P16581 whole entry): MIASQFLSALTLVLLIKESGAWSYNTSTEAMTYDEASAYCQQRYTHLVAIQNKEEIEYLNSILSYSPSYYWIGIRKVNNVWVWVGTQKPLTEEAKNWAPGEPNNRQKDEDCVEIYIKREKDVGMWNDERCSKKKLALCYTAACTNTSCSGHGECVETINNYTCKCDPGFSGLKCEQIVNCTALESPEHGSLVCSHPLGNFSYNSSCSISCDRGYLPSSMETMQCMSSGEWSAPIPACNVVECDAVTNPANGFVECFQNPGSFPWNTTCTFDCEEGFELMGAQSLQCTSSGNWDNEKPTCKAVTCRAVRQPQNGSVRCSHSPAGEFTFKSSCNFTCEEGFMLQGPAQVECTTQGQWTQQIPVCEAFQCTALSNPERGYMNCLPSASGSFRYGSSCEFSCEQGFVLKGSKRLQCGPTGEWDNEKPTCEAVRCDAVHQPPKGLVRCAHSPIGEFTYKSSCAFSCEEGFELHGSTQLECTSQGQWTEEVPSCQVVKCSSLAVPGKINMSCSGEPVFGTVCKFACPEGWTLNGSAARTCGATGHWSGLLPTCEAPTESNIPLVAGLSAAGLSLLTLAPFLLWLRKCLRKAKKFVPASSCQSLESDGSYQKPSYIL
Summary of the method: (§1)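 Surface E-selectin, ICAM-1 or VCAM-1 was detected with mouse monoclonal primary antibody (overnight, 4 °C), then HRP anti-mouse IgG and OPD, with absorbance read at 490 nm. IC50 from triplicates; SEM across repeat triplicate runs.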

[1] = molecular target: Intercellular adhesion molecule 1 (Homo sapiens, UniProt P05362); experiment: In vitro potency against TNF alpha induced expression of intercellular adhesion molecule-1 on human vascular endothelial cells using CAM ELISA assay; summary of the method: as §1
[2] = molecular target: T2, Vascular cell adhesion protein 1 (Homo sapiens, UniProt P19320); experiment: In vitro potency against TNF alpha induced expression of VCAM-1 on human vascular endothelial cells using CAM ELISA assay; summary of the method: as §1
T2 sequence (P19320 whole entry): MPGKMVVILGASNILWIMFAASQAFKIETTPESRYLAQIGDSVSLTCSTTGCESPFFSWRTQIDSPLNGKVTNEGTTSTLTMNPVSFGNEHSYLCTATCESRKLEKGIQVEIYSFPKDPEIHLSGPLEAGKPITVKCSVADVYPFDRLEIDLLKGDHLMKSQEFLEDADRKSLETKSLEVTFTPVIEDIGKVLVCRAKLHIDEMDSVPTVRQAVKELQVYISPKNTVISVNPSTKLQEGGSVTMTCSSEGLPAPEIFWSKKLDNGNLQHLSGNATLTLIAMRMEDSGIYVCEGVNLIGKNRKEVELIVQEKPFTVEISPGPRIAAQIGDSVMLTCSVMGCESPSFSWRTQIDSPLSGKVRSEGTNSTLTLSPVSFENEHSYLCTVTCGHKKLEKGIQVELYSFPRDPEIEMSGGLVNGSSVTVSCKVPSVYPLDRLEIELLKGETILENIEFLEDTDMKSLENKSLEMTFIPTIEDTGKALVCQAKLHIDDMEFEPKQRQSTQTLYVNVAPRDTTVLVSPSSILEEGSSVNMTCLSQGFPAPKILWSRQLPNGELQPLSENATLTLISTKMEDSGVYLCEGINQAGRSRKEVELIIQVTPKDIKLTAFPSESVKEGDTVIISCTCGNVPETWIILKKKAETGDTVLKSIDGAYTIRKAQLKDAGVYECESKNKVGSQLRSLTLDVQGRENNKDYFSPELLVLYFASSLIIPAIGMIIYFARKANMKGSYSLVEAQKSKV

[3] = In vitro potency against TNF alpha induced expression of intercellular adhesion molecule-1 on human vascular endothelial cells using CAM ELISA assay
[4] = In vitro potency against TNF alpha induced expression of Selectin E on human vascular endothelial cells using CAM ELISA assay

Chain of Intercellular adhesion molecule 1 (P05362 whole entry): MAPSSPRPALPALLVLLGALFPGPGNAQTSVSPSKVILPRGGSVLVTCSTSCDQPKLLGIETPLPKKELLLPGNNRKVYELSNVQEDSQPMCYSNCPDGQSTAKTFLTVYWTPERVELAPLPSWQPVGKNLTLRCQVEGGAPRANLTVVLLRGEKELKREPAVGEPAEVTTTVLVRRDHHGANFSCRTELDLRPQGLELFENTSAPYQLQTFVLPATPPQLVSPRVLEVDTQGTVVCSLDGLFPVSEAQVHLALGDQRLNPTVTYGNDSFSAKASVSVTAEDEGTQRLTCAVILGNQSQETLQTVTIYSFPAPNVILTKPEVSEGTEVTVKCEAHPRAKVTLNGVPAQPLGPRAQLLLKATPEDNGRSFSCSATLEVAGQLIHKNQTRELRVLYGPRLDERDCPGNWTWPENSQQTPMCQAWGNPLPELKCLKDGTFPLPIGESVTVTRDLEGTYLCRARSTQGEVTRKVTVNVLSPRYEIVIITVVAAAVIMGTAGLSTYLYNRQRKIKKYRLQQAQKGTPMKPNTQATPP

SMILES	IC50 (E-selectin) [µM]	IC50 [1] [µM]	IC50 [2] [µM]	IC50 [3] [µM]	IC50 [4] [µM]
Cc1ccc(Sc2cncc3sc(C(C)N=O)cc23)cc1 (centres undefined) [1-(4-p-Tolylsulfanyl-thieno[2,3-c]pyridin-2-yl)-ethanone oxime]	0.055	0.085	> 1	–	–
Cc1ccc(Sc2cncc3sc(C(N)=O)cc23)c(C)c1 [4-(2,4-Dimethyl-phenylsulfanyl)-thieno[2,3-c]pyridine-2-carboxylic acid amide]	–	–	0.77	0.054	0.043
Cc1occc1Sc1cncc2sc(C(N)=O)cc12 [4-(2-Methyl-furan-3-ylsulfanyl)-thieno[2,3-c]pyridine-2-carboxylic acid amide]	–	–	> 1	0.57	0.6
NC(=O)c1cc2c(Sc3ccc(Cl)c(Cl)c3)cncc2s1 [4-(3,4-Dichloro-phenylsulfanyl)-thieno[2,3-c]pyridine-2-carboxylic acid amide]	–	–	> 1	0.037	0.1
Cc1ccc(Sc2cncc3sc(C(N)=O)cc23)cc1C [4-(3,4-Dimethyl-phenylsulfanyl)-thieno[2,3-c]pyridine-2-carboxylic acid amide]	–	–	> 1	0.008	0.013
NC(=O)c1cc2c(Sc3ccc(C(F)(F)F)cc3)cncc2s1 [4-(4-Trifluoromethyl-phenylsulfanyl)-thieno[2,3-c]pyridine-2-carboxylic acid amide]	–	–	> 0.1	0.039	0.044
NC(=O)c1cc2c(Sc3ccccn3)cncc2s1 [4-(Pyridin-2-ylsulfanyl)-thieno[2,3-c]pyridine-2-carboxylic acid amide]	–	–	65	2.3	0.66
CCc1cc2c(SCc3ccccc3)ncnc2s1 [4-Benzylsulfanyl-6-ethyl-thieno[2,3-d]pyrimidine]	–	–	17	99	95
CCc1cc2c(Cl)ncnc2s1 [4-Chloro-6-ethyl-thieno[2,3-d]pyrimidine]	–	–	18	> 100	27
Cc1cccc(Sc2cncc3sc(C(N)=O)cc23)c1 [4-m-Tolylsulfanyl-thieno[2,3-c]pyridine-2-carboxylic acid amide]	–	–	> 4	0.14	0.045
Cc1ccc(Sc2ccnc3sc(C(N)=O)cc23)cc1 [4-p-Tolylsulfanyl-thieno[2,3-b]pyridine-2-carboxylic acid amide]	–	–	15	39	16
Cc1ccc(Sc2cncc3sc(CN=O)cc23)cc1 [4-p-Tolylsulfanyl-thieno[2,3-c]pyridine-2-carbaldehyde oxime]	1.5	1.9	> 4	–	–
Cc1ccc(Sc2cncc3sc(C(N)=S)cc23)cc1 [4-p-Tolylsulfanyl-thieno[2,3-c]pyridine-2-carbothioic acid amide]	–	–	19	0.16	0.15
Cc1ccc(Sc2cncc3sc(C(=O)NCCCN4CCOCC4)cc23)cc1 [4-p-Tolylsulfanyl-thieno[2,3-c]pyridine-2-carboxylic acid (3-morpholin-4-yl-propyl)-amide]	–	–	> 4	> 4	> 4
Cc1ccc(Sc2cncc3sc(C(N)=O)cc23)cc1 [4-p-Tolylsulfanyl-thieno[2,3-c]pyridine-2-carboxylic acid amide]	–	–	> 1	–	–
Cc1ccc(Sc2cncc3sc(C(=O)NN)cc23)cc1 [4-p-Tolylsulfanyl-thieno[2,3-c]pyridine-2-carboxylic acid hydrazide]	–	–	46	0.032	0.032
Cc1ccc(Sc2cncc3sccc23)cc1 [4-p-Tolylsulfanyl-thieno[2,3-c]pyridine]	–	–	2.1	1.8	1.7
CCc1cc2c(Sc3nnc(C)s3)ncnc2s1 [6-Ethyl-4-(5-methyl-[1,3,4]thiadiazol-2-ylsulfanyl)-thieno[2,3-d]pyrimidine]	–	–	3.5	5	4
Cc1ccc(Sc2cncc3sc(/C=N/OCC(=O)O)cc23)cc1 [(4-p-Tolylsulfanyl-thieno[2,3-c]pyridin-2-ylmethyleneaminooxy)-acetic acid]	–	–	> 4	> 4	> 4
CCc1cc2c(NCc3ccccc3)ncnc2s1 [Benzyl-(6-ethyl-thieno[2,3-d]pyrimidin-4-yl)-amine]	–	–	59	56	49
CCc1cc2c(Sc3nnc(N)s3)ncnc2s1 [GNF-Pf-1931]	–	–	2.5	6.3	3
CCc1cc2c(=O)[nH]cnc2s1 [MLS000029626]	–	–	> 100	> 100	> 100
